Active and inactive are the calls of the source. The rule behind the calls is not given here.
Key:
[1] = molecular target: T1, Indoleamine 2,3-dioxygenase 1 (Homo sapiens, UniProt P14902); test: Uncompetitive inhibition of human recombinant IDO1 using L-tryptophan as substrate
Procedure, shortened: (§1)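 Reversibility and inhibition mode taken from kinetic graphical plots of recombinant human IDO-1 activity. The enzyme assay used a methylene blue/ascorbate regeneration system. Ki derived by plotting [S]/V against inhibitor concentration.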
Target sequence in this assay (P14902 whole entry): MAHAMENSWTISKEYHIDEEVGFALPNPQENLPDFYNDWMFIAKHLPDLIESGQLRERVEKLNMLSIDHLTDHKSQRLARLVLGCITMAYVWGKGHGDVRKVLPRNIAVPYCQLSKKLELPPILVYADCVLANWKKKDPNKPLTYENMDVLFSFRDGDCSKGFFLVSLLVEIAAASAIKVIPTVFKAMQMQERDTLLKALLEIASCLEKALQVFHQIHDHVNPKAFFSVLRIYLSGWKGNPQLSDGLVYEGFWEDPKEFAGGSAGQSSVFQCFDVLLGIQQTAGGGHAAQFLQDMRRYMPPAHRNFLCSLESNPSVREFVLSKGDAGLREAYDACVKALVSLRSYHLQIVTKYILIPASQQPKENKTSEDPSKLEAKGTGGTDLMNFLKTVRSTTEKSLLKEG

[2] = DPPH radical scavenging activity assessed as reducing ability at 5 to 160 uM after 30 mins by spectrophotometry; settings: 0.5 h
[3] = molecular target: T1, Indoleamine 2,3-dioxygenase 1; test: Inhibition of human IDO1 expressed in HEK293 cells assessed as kynurenine release after 5 hrs by spectrophotometry; type: cell-based
[4] = molecular target: T1, Indoleamine 2,3-dioxygenase 1; test: Inhibition of human recombinant IDO1 using L-tryptophan as substrate
Target sequence in this assay (P14902 whole entry): as above

[5] = molecular target: T1, Indoleamine 2,3-dioxygenase 1; test: Mixed competitive inhibition of human recombinant IDO1 using L-tryptophan as substrate; procedure, shortened: as §1
Target sequence in this assay (P14902 whole entry): as above

[6] = molecular target: T1, Indoleamine 2,3-dioxygenase 1; test: Competitive inhibition of human recombinant IDO1 using L-tryptophan as substrate
Target sequence in this assay (P14902 whole entry, looked up): as the sequence (P14902 whole entry) above

[7] = DPPH radical scavenging activity assessed as reducing ability at […] after 30 mins by spectrophotometry; type: physicochemical; settings: 0.5 h
Procedure, shortened: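 Tryptanthrins at 5, 10, 20, 40, 80 or 160 μM in DMSO (100 μL) mixed with 100 μL DPPH radical (100 μM in ethanol, acetate-buffered pH 5.5). Absorbance at 517 nm read after 30 min gentle shaking in the dark. Ascorbic acid as reference. Triplicates.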

[8] = molecular target: T1, Indoleamine 2,3-dioxygenase 1; test: Binding affinity to human IDO1 by SPR assay
Procedure, shortened: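 SPR at 25 °C on purified human IDO-1 immobilized on a CM5 sensor chip, compound injected at a series of concentrations. Running buffer PBS with 0.1% dodecylmaltoside, 0.05 mM EDTA and 5% DMSO, pH 7.4. KD taken as the equilibrium dissociation constant from instrument evaluation.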
Target sequence in this assay (P14902 whole entry): as above

[9] = test system: Lewis lung carcinoma cell line; test: Antitumor activity against mouse LLC cells allografted in C57BL/6 mouse assessed as reduction in tumor volume at 200 mg/kg, po qd after 14 days; type: functional; settings: 336 h, read-out: TGI
[10] = test system: Mus musculus; test: In vivo inhibition of IDO1 in C57BL/6 mouse allografted with mouse LLC cells assessed as kynurenine to tryptophan ratio in plasma at 200 mg/kg, po qd after 14 days by HPLC analysis relative to control; type: functional, organism-based; design: dose 200 mg/kg
Procedure, shortened: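 C57BL/6 mice, 8 weeks old, given 2 × 10^6 LLC cells sc in right forelimb and randomized to three groups. Oral dosing once daily from 5 mm tumor diameter with 0.5% CMC vehicle or 200 mg/kg. Plasma taken after 14 days. Trp and Kyn measured by HPLC and Kyn/Trp ratio calculated, n = 9−10. One-way ANOVA against vehicle.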

[11] = test system: Mus musculus; test: Reduction of Foxp3 expression in nucleus of C57BL/6 mouse tumor allografted with mouse LLC cells at 200 mg/kg, po qd after 14 days by immunohistochemical analysis
[12] = test system: Mus musculus; test: Upregulation of IDO1 expression in cytoplasm of C57BL/6 mouse tumor allografted with mouse LLC cells at 200 mg/kg, po qd after 14 days by immunohistochemical analysis; type: functional, organism-based; design: dose 200 mg/kg
Procedure, shortened: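 LLC allografts in C57BL/6 mice, sc at 2 × 10^6 cells. Oral dosing once daily at 200 mg/kg or 0.5% CMC vehicle from 5 mm tumor diameter for 14 days. Tumors and TDLNs cut into 5 μm sections with heat antigen retrieval. Rabbit Foxp3 Ab (1/100) or mouse IDO-1 Ab (1/50) applied 1 h, then Alexa Fluor secondary 30 min. Nuclei counterstained; imaged at ×200.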

Row | Compound | IC50 [1] [µM] | Ki [1] [µM] | Activity [2] | IC50 [3] [µM] | also measured
1 | O=C1c2cc(Br)ccc2-n2c1nc1ccccc1c2=O | 0.574 | 0.389 | Not Active | 0.0539 | 
2 | O=C1c2ccccc2-n2c1nc1ccc(F)cc1c2=O |  |  |  |  | IC50 [4]: 864 µM
3 | Cc1ccc2c(c1)C(=O)c1nc3ccccc3c(=O)n1-2 |  |  |  |  | IC50 [5]: 121 µM; Ki [5]: 219 µM
4 | O=C1c2ccccc2N[C@H]2[C@H](O)c3ccccc3N12 | 16 | 8.58 |  | 0.779 | 
5 | O=C1c2cc([N+](=O)[O-])ccc2-n2c1nc1ccccc1c2=O | 0.103 | 0.054 | Not Active |  | 
6 | O=C1c2cc(Cn3cc(-c4ccccc4)nn3)ccc2-n2c1nc1ccc(F)cc1c2=O |  |  |  |  | inhibition [6]: inactive; inhibition [3]: inactive
7 | O=C1c2ccc(Cl)cc2-n2c1nc1ccccc1c2=O | 74.4 | 49.4 |  | 0.183 | 
8 | O=C1c2c(Cl)cccc2-n2c1nc1ccccc1c2=O | 8.19 | 9.65 | Not Active | 0.0271 | 
9 | O=C1c2ccccc2N[C@H]2[C@H](O)c3cc(F)ccc3N12 | 6.21 | 4.54 |  | 0.0243 | 
10 | O=C1c2cc(F)ccc2N[C@H]2[C@H](O)c3ccccc3N12 |  |  |  |  | IC50 [4]: 451 µM
11 | O=C1c2ccccc2-n2c1nc1ccccc1c2=O [TRYPTANTHRIN] |  |  | Not Active | 0.0537 | IC50 [5]: 7.15 µM; Ki [5]: 4.81 µM
12 | O=C1O[C@H]([C@@H](O)CO)C(O)=C1O [ASCORBIC ACID] |  |  |  |  | Activity [7]: Active
13 | O=C1c2cc(F)ccc2-n2c1nc1ccccc1c2=O | 0.534 | 0.161 | Not Active | 0.023 | Kd [8]: 46.8 µM; inhibition in vivo at 200 mg/kg [9]: 62%; inhibition [10]: Active; Activity [11]: Active; Activity [12]: Active
14 | O=C1c2cc(F)ccc2-n2c1nc1ccc(F)cc1c2=O | 2.72 | 5.48 |  | 0.466 | 

Reference: ChEMBL document CHEMBL3085691, “Discovery of tryptanthrin derivatives as potent inhibitors of indoleamine 2,3-dioxygenase with therapeutic activity in Lewis lung cancer (LLC) tumor-bearing mice” (J Med Chem, 2013)
